Measurements gathered from unrelated publications.
Protocols differ between the studies behind these lines.
Observed: cell growth or viability

For CC(C)C[C@@H]1NC(=O)[C@@H](N(C)C(=O)[C@@H](NC(=O)[C@@H]2C[C@@H](F)CN2C(=O)C2(C(F)(F)F)CC(F)(F)C2)C2CC2)CCCCNC(=O)C(C)(C)NC(=O)[C@H](Cc2cc(Cl)nn2-c2ccccc2)N(C)C1=O, the GI50 was 4400 nM (NCI-H446; MTT; 5 days).
With COc1ccc(N)cc1-c1c[nH]c2ncc(-c3cncc(C(=O)N(C)C)c3)cc12 the GI50 was 175 nM (K562; MTT; 72 h).
The IC50 of COc1cc2c3c(n(CCCNC(C)C)c(=O)c2cc1OC)-c1nc2c(cc1C3=O)OCO2 is reported as 182 nM (K562; MTS; 72 h).
For CCC[C@H]1NC(=O)[C@H](Cc2cc(Cl)ccc2-c2cnn(C)c2)N(C)C(=O)[C@H](CC(C)C)NC(=O)[C@@H](N(C)C(=O)[C@H](CCCCN2CCOCC2)NC(=O)[C@@H](c2cccnc2)C2CCCCC2)CCCCNC1=O, the GI50 was 4200 nM (NCI-H446; MTT; 5 days).
CCNCCCn1c2c(c3cc(OC)c(OC)cc3c1=O)C(=O)c1cc3c(nc1-2)OCO3 gave an IC50 of 158 nM (K562; MTS; 72 h).
CCN(c1cc(-c2ccc(CN3CCOCC3)cc2)cc(C(=O)NCc2c(C)cc(C)[nH]c2=O)c1C)C1CCOCC1 has a GI50 of 385 nM (HT-1376; ATP luminescence; 18 days).
C=C(F)C(=O)N1CCN(c2nc(OC[C@@H]3CCCN3C)nc3c2CCN(c2cccc4cccc(Cl)c24)C3)C[C@@H]1CC#N gave an IC50 of 5.15 nM (NCI-H1373; ATP luminescence; 3D culture).
C=CC(=O)NC1CCN(c2ncc3ncnc(Nc4ccc(Oc5ccc6c(c5)ncn6C)c(C)c4)c3n2)CC1 gave an EC50 of 313 nM (COR-L88).
CN(C)C(=O)c1cncc(-c2cnc3[nH]cc(-c4ccccc4C(F)(F)F)c3c2)c1 gave a GI50 of 453 nM (K562; MTT; 72 h).
O=C(NO)c1ccc(CNc2nc3cccc(-c4ccc5c(c4)OCO5)n3n2)cc1 has a GI50 of 700 nM (HOP-92; SRB).
The GI50 of COc1ccc(C#N)cc1-c1c[nH]c2ncc(-c3cncc(C(=O)N(C)C)c3)cc12 is reported as 330 nM (K562; MTT; 72 h).
Cc1sc2c(c1C)C(c1ccc(Cl)cc1)=N[C@@H](CC(=O)NCCCCCCCCNC(=O)COc1cccc3c1C(=O)N(C1CCC(=O)NC1=O)C3=O)c1nnc(C)n1-2 (stereo partly shown) has an IC50 of 343 nM (K562; ATP luminescence).
The GI50 of O=C(O)c1cccnc1Nc1cccc(C(F)(F)F)c1 is reported as > 30000 nM (HCT-15; SRB; 48 h).
O=C(Nc1ccc(OC(F)(F)Cl)cc1)c1cnc(N2CC[C@@H](O)C2)c(-c2cc[nH]n2)c1 gave a GI50 of 0.72 nM (K562; MTT; 72 h).
With COc1cc2c3c(n(CCCn4ccnc4)c(=O)c2cc1OC)-c1nc2c(cc1C3=O)OCO2 the IC50 was 580 nM (K562; MTS; 72 h).
The GI50 of C=CC(=O)c1cccnc1Nc1cccc(C(F)(F)F)c1 is reported as 15400 nM (HCT-15; SRB; 48 h).
